For 33 compounds, Cytotoxicity, inhibition and IC50 results are on record in ChEMBL document CHEMBL1145072, “Synthesis and biological evaluation of novel flavone-8-acetic acid derivatives as reversible inhibitors of aminopeptidase N/CD13” (J Med Chem, 2003).

By inhibition is commonly meant the percentage by which the read-out fell short of the control. What is called IC50 is the midpoint of a concentration-inhibition curve.

For assay [1], the system named is U-937. Put plainly: In vitro cytotoxicity towards U937 cell growth was evaluated after 3 days of incubation (10e-4 M). The assay is classed as functional, Homo sapiens. The method, boiled down: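 Human monoblastic U937 cells in RPMI 1640 with 10% heat-inactivated FCS, 5% CO2, 37 °C; seeded at 0.5 × 10⁵ cells/mL in fresh medium and exposed continuously to 10^-4 M compound for 3 days. Cells then washed twice and counted, and viability determined by trypan blue exclusion.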

The target of assay [2] is Aminopeptidase N (Homo sapiens) (UniProt P15144). Put plainly: In vitro inhibition of aminopeptidase N (APN) activity in intact U937 cells in presence of Ala-pNA and 10e-3 M concentration of compound. The assay is classed as cell-based. The conditions noted are these: U-937. The method, boiled down: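 Intact U937 cells (5 × 10⁵) incubated 15 min at 37 °C in 0.1 mL peptidase buffer with Ala-pNA (0.5 mg/mL) and compound at 10^-3 M. pNA release read at 405 nm. Remaining activity expressed as percent of uninhibited control; mean of three to ten experiments ± SD.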
Target sequence in this assay (P15144 whole entry): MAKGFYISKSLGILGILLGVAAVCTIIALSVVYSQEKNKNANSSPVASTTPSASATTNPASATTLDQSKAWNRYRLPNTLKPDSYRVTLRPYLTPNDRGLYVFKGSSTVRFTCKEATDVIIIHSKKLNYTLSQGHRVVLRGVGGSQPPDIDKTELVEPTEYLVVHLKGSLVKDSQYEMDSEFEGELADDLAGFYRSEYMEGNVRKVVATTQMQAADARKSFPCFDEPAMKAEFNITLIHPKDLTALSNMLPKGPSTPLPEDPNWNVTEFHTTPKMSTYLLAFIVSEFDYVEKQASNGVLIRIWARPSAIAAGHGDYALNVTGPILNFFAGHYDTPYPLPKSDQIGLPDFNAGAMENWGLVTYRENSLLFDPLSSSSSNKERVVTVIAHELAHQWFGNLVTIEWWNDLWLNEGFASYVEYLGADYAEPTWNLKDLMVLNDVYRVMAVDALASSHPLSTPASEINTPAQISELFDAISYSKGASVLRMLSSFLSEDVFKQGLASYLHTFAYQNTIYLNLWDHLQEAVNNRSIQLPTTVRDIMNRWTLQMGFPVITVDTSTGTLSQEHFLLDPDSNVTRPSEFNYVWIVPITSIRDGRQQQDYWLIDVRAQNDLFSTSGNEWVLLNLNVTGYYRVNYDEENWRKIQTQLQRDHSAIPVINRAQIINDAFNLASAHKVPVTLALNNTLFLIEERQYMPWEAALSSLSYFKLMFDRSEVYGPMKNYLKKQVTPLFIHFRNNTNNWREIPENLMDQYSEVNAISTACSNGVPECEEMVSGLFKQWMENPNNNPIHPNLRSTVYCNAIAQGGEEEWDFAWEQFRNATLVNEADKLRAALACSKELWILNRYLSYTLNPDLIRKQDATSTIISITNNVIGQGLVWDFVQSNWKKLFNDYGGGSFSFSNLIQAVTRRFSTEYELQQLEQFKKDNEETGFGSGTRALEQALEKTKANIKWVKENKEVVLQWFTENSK

Assay [3] concerns the target T1, Neprilysin (Rattus norvegicus) (UniProt P07861).
T1 sequence (whole entry): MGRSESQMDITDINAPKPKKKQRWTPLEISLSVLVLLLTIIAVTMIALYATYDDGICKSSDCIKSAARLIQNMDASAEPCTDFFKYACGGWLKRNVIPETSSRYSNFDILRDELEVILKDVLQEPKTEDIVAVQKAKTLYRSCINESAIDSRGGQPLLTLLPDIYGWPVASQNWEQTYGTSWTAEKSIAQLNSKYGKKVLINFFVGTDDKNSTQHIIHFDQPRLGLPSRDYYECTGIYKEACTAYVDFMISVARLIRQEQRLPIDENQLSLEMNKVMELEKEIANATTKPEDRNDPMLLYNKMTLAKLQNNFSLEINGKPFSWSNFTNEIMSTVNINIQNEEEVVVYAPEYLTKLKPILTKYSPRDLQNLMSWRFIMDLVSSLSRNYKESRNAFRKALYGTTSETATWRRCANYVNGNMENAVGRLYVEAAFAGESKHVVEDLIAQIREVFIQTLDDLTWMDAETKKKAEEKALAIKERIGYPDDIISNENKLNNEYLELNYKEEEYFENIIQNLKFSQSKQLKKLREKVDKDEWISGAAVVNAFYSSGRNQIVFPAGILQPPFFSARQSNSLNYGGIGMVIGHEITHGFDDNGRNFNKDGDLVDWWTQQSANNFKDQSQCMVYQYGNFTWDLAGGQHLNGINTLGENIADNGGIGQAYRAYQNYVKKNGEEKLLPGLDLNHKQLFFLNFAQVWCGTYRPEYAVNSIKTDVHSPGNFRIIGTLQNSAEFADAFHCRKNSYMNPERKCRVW
Kind of assay: Inhibition of neutral endopeptidase (NEP[…]) at 0.3*10e-3 M compound concentration.

Assay [4] addresses T2, Aminopeptidase N (Sus scrofa) (UniProt P15145).
T2 sequence (whole entry): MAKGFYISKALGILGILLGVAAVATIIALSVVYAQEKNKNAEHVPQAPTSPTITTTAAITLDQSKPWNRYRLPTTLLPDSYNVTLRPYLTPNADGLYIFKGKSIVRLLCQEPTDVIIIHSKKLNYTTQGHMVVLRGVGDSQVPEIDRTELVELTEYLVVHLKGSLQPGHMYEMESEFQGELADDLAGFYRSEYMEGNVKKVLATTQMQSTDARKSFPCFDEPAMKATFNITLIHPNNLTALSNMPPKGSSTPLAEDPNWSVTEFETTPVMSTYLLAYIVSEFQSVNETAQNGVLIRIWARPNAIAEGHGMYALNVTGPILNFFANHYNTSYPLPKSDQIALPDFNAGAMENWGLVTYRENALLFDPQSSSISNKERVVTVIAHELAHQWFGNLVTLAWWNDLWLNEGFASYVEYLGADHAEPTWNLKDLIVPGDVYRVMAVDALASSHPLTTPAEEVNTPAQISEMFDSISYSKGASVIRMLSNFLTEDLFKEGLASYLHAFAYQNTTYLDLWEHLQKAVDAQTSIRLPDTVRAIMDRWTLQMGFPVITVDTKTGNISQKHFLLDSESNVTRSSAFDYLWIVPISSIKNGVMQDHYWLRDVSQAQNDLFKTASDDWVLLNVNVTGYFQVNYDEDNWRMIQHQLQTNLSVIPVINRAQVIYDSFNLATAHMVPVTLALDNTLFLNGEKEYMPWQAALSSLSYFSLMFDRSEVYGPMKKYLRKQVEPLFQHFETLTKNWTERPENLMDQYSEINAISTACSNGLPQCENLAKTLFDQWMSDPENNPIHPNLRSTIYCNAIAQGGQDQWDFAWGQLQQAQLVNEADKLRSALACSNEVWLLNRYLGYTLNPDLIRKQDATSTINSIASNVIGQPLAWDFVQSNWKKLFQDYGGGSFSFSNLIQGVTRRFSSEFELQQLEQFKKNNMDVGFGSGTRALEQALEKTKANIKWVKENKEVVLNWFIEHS
Kind of assay: Inhibition of cell surface aminopeptidase N (APN/CD13) at 0.3*10e-3 M compound concentration.

Assay [5] deals with Aminopeptidase N (Homo sapiens) (UniProt P15144). Put plainly: Inhibitory concentration of compound towards cell surface aminopeptidase N (APN/CD13) on human U937 cells.
Target sequence in this assay (P15144 whole entry, looked up): as the sequence (P15144 whole entry) above

Consider `O=c1c([N+](=O)[O-])c(-c2ccccc2[N+](=O)[O-])oc2ccccc12`, for which the Cytotoxicity in assay [1] is given as >40%. In addition, the inhibition in assay [2] was < 5%.
On the same counts, the results for `O=C(O)Cc1cccc2c(=O)cc(-c3ccccc3)oc12` [MITOFLAXONE] are <10% and 30%.
The matching figures for `COCOC(=O)Cc1cccc2c(=O)c(N)c(-c3ccccc3O)oc12`: >65% and 19%.
Turning to `COc1ccc(-c2oc3c(CC(=O)O)cccc3c(=O)c2[N+](=O)[O-])cc1[N+](=O)[O-]`, in assay [1], the Cytotoxicity is on record as <10%. The inhibition in assay [2] came to 61%.
On the same counts, the results for `O=C(O)Cc1cccc2c(=O)c3c(oc12)-c1ccccc1OC(=O)N3` are 30% and 19%.
For the compound `O=C(O)Cc1cccc2c(=O)c([N+](=O)[O-])c(-c3ccc([N+](=O)[O-])cc3)oc12`, in assay [1], the Cytotoxicity was <10%. Besides, the inhibition in assay [2] worked out at 63%.
In assay [1], `O=C(O)Cc1cccc2c(O)c3nc4ccccc4c-3oc12` showed a Cytotoxicity of 30%. Also, in assay [2], the inhibition amounted to 10%.
Turning to `O=c1cc(-c2ccccc2)oc2cc(O)c(O)c(O)c12`, the inhibition in assay [3] was 36%; in assay [4], 57%.
Take `C=CCc1cccc2c(=O)c([N+](=O)[O-])c(-c3ccccc3[N+](=O)[O-])oc12`: in assay [1], the Cytotoxicity was <10%. In addition, the inhibition in assay [2] was determined as 16%.
On the same counts, the results for `O=C(O)Cc1cccc2c(=O)c([N+](=O)[O-])c(-c3cccc([N+](=O)[O-])c3)oc12` are <10% and 44%.
In the case of `O=c1c(O)c(-c2ccc(O)c(O)c2)oc2cc(O)cc(O)c12`, the figures for the inhibition in assay [3] and in assay [4] were 49% and 73%, respectively.
For the compound `O=c1cc(-c2ccccc2)oc2ccccc12` [FLAVONE], in assay [1], the Cytotoxicity is reported as <10%. In assay [2], the inhibition stood at 5%.
In the case of `COC(=O)Cc1cccc2c(=O)c([N+](=O)[O-])c(-c3ccccc3)oc12`, the Cytotoxicity in assay [1] was <10%. Moreover, the inhibition in assay [2] is < 5%.
For the compound `COC(=O)c1ccccc1-c1oc2c(CC(=O)O)cccc2c(=O)c1[N+](=O)[O-]`, the Cytotoxicity in assay [1] is listed as <10%. Moreover, the inhibition in assay [2] was found to be 66%.
On to `COc1cc(-c2oc3cc(O)cc(O)c3c(=O)c2O)ccc1O`, for which the results for the inhibition in assay [3] and in assay [4] were 49% and 73%, respectively.
In the case of `COCOC(=O)Cc1cccc2c(=O)c([N+](=O)[O-])c(-c3ccccc3OCc3ccccc3)oc12`, in assay [1], the Cytotoxicity is recorded as >95%. The inhibition in assay [2] was found to be 32%.
Consider `O=C(O)Cc1cccc2c(=O)c([N+](=O)[O-])c(-c3ccccc3[N+](=O)[O-])oc12`, for which, in assay [1], the Cytotoxicity is <10%. In assay [5], this compound had an IC50 of 25 µM. The inhibition in assay [2] was found to be 88%.
As to `CC(C)C[C@H](NC(=O)[C@@H](O)[C@H](N)Cc1ccccc1)C(=O)O` [UBENIMEX], the Cytotoxicity in assay [1] was >40%. For the same compound, the inhibition in assay [2] was 85%.
In the case of `COc1ccc([N+](=O)[O-])c(-c2oc3c(CC(=O)O)cccc3c(=O)c2[N+](=O)[O-])c1`, the Cytotoxicity in assay [1] was <10%. The inhibition in assay [2] was determined as 80%.
As for `O=C(O)Cc1cccc2c(=O)c3c(oc12)-c1ccccc1NC(=O)N3`, the Cytotoxicity in assay [1] is <10%. In addition, the inhibition in assay [2] amounted to 8%.
With `COc1cccc(-c2oc3c(CC(=O)O)cccc3c(=O)c2[N+](=O)[O-])c1[N+](=O)[O-]`, the Cytotoxicity in assay [1] is <10%. The inhibition in assay [2] is 75%.
Consider `COc1ccccc1-c1oc2c(CC(=O)O)cccc2c(=O)c1[N+](=O)[O-]`, for which the Cytotoxicity in assay [1] was >20%. Further, in assay [2], the inhibition came to 69%.
As for `COCOC(=O)Cc1cccc2c(=O)c3c(oc12)-c1ccccc1OC(=O)N3`, in assay [1], the Cytotoxicity is listed as >95%. Moreover, the inhibition in assay [2] was found to be 25%.
As to `O=c1c([N+](=O)[O-])c(-c2ccccc2)oc2ccccc12`, the Cytotoxicity in assay [1] is <10%. Also, the inhibition in assay [2] came out at 30%.
On the same counts, the results for `COc1ccc(-c2oc3c(CC(=O)O)cccc3c(=O)c2[N+](=O)[O-])cc1` are >40% and 64%.
`O=C(O)Cc1cccc2c(=O)c([N+](=O)[O-])c(-c3ccccc3C(=O)OCc3ccccc3)oc12`: the Cytotoxicity in assay [1] was >40%. Also, the inhibition in assay [2] turned out to be 77%.
On the same counts, the results for `O=C(O)Cc1cccc2c(=O)cc(-c3ccccc3[N+](=O)[O-])oc12` are >80% and 83%.
Regarding `O=C(O)Cc1cccc2c(=O)c([N+](=O)[O-])c(-c3ccccc3)oc12`, in assay [1], the Cytotoxicity is <10%. The inhibition in assay [2] is 68%.
For the compound `COCOC(=O)Cc1cccc2c(=O)c([N+](=O)[O-])c(-c3ccccc3[N+](=O)[O-])oc12`, in assay [1], the Cytotoxicity is on record as >85%. The inhibition in assay [2] is 48%.
For the compound `O=CCc1cccc2c(=O)c([N+](=O)[O-])c(-c3ccccc3)oc12`, in assay [1], the Cytotoxicity is given as >40%. Moreover, the inhibition in assay [2] stood at 51%.
`O=C(O)Cc1cccc2c(=O)c([N+](=O)[O-])c(-c3ccccc3Cl)oc12` gave a Cytotoxicity in assay [1] of 30%. For the same compound, the inhibition in assay [2] was 76%.
Turning to `Cl.Nc1c(-c2ccccc2)oc2c(CC(=O)O)cccc2c1=O`, the Cytotoxicity in assay [1] was <10%. In addition, the inhibition in assay [2] came to 33%.
`O=C(O)Cc1cccc2c(=O)c([N+](=O)[O-])c(-c3ccccc3OCc3ccccc3)oc12`: the Cytotoxicity in assay [1] is recorded as >55%. Besides, the inhibition in assay [2] worked out at 76%.
